This is a sample that favours compounds with a hit; in the whole collection about 2.5% have one here.
SENP8 block-1: blocks human SENP8 cleavage of Nedd8 substrate. Q96LD8. recombinant SENP8, Nedd8 substrate fluorescence. inhibition, % at 20 µM. 0.64% of 360,000 active; in the data active = inhibition mostly above about 40%, no sharp cut-off; inactive = mostly below about 27%
SENP1 FRET inh: blocks the human SENP1 SUMO protease catalytic domain. recombinant SENP1 catalytic domain, CyPet-SUMO1-YPet FRET cleavage. inhibition, % at 10 µM. 0.21% of 360,000 active. AID 624204;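 active = inhibition at least 30% at 10 µM, raw YFP signal under a set limit, fluorescence ratio 0.5 to 1.5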
Target sequence (Q9P0U3 419-644 limits assumed): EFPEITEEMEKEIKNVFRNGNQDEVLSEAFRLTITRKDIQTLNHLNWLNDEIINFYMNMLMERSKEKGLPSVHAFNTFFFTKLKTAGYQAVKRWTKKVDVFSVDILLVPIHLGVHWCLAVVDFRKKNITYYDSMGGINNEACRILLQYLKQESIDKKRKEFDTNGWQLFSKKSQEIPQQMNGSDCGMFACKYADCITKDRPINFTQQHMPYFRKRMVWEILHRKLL
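system = hSENP1 catalytic domain, recombinant | reagent = SFCypet-SUMO1-SFYpet substrate at 25 nM | doses = one dose per compound, 10 µM, 0.5% DMSO | incubation = enzyme reaction for 50 min at room temperature, dark | measured by = FRET, CFP and YFP emission | controls = no-enzyme low, enzyme-DMSO high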
SENP6 inh: SENP6 protease inhibition; Q9GZR1; Recombinant SENP6 catalytic domain, aminoluciferin luminescence; inhibition, % at 10 µM; 1.8% of 330,000 active;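 active = inhibition above about 50% at the single tested dose, limit read from the data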
SENP7 inh: SENP7 protease inhibition. Q9BQF6. recombinant SENP7, Z-RLRGG-aminoluciferin luminescence, 40 min. inhibition, % at 5 µM. 1.5% of 330,000 active;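 active = inhibition above about 50% at the single test dose, limit read from the data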
Target sequence (Q9BQF6 706-1050 limits assumed): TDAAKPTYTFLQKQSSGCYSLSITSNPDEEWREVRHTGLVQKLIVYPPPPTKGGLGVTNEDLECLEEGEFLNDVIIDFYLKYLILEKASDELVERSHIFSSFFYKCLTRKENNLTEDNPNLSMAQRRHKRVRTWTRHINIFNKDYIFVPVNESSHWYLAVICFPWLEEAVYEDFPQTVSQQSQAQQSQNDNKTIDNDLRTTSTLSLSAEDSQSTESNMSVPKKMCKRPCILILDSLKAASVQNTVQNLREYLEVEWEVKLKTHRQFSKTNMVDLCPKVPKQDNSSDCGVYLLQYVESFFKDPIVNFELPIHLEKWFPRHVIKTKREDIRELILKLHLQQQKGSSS
SENP8 block-2: blocks the human protease SENP8 | Q96LD8 | purified SENP8, Z-RLRGG-aminoluciferin cleavage, luminescence | inhibition, % at 10 µM | 1.2% of 330,000 active | AID 2540; in the data active = inhibition above about 50%
SENP8 inh conf: confirmation of human SENP8 protease inhibitors. inhibition, % at 25 µM. purified SENP8, Nedd8-AMC/pro-Nedd8 cleavage fluorescence, 30 min. shares compounds with SENP8 block-1. 15% of 1,400 active; in the data active = inhibition mostly above about 39%, no sharp cut-off; inactive = mostly below about 34%
Large screens that a line does not name were inactive (follow-up assays come after a bar, where shown).

c1ccc2[nH]c(-c3ccncc3)nc2c1	none
Cc1ccc(/C=C/C(=O)c2ccccc2O)cc1	none
Cc1ccc(C)c(C(=O)COC(=O)c2cccc(N3C(=O)c4c(C)nc5ccccc5c4C3=O)c2)c1	SENP8 block-1 42 | SENP8 inh conf inactive
COC(=O)CSc1nnc(CNS(=O)(=O)c2ccc(C)cc2)n1C	SENP8 block-1 42.1 | SENP8 inh conf inactive
CCCCCCN1C=CC=C/C1=C\C=C(C#N)C#N	SENP8 block-1 43 | SENP8 inh conf inactive
COc1ccc(/C=N\Nc2ccc([N+](=O)[O-])cc2[N+](=O)[O-])c(C(=O)O)c1OC	SENP8 block-1 47.9 | SENP8 inh conf inactive
COc1ccc2ccccc2c1C1CC(=O)N2CN(C3CCCCC3)CSC2=C1C#N (centres undefined)	SENP8 block-1 75.3 | SENP8 inh conf inactive
CC1=C(/C=N/Nc2ccc([N+](=O)[O-])cc2[N+](=O)[O-])C(C)(C)CCC1	SENP8 block-1 45.7 | SENP8 inh conf inactive
CC[C@]1(C(=O)OC)[C@H]2C(=O)N(Cc3ccccc3)C(=O)[C@H]2[C@H]2CN=C(SC)N21	none (no result: SENP6 inh, SENP8 block-2)
COc1cc(S(=O)(=O)Nc2cccc(C)c2)ccc1N=Cc1c(C)[nH]n(-c2ccccc2)c1=O	none (no result: SENP8 block-1, SENP1 FRET inh)
Nc1nc(COc2ccc(F)cc2Cl)nc(N2CCCCC2)n1	none
Cc1[nH]n(-c2ccc(Cl)cc2)c(=O)c1C=Nc1ccc(S(=O)(=O)N2CCOCC2)cc1	SENP8 block-1 47 | SENP8 inh conf inactive
COc1ccc(OC)c(-n2c(N)c(C(=O)NCC3CCCO3)c3nc4ccccc4nc32)c1 (centres undefined)	none (no result: SENP6 inh, SENP7 inh, SENP8 block-2)
CCCC(=O)OCCNc1cc(SCc2ccco2)c2nonc2c1[N+](=O)[O-]	SENP8 block-1 62 | SENP8 inh conf inactive
O=c1oc(C2(O)CCCCC2)cc2ccccc12	none
CC(C)[C@H](NC(=O)N1c2ccccc2NC(=O)[C@@H]1C(C)C)C(=O)N[C@@H](Cc1ccccc1)C(=O)O	SENP8 block-1 53.6 | SENP8 inh conf inactive
C#CCOc1c(/C=C\c2nc(O)c([N+](=O)[O-])c(=O)[nH]2)cc(Br)cc1OC	none
COc1ccc(N2C(=O)[C@@H]3[C@H](C2=O)[C@H]2c4ccccc4C=CN2[C@@H]3C(C)=O)cc1	SENP8 block-1 63 (no result: SENP6 inh, SENP7 inh, SENP8 block-2) | SENP8 inh conf 93
CS(=O)(=O)c1ccc(NC(=O)CCCc2nc3ccccc3c(=O)[nH]2)cc1	SENP8 block-1 53.9 | SENP8 inh conf inactive
CC(C)COC(=O)N1CCN(S(=O)(=O)c2ccc3c(c2)CCC3)CC1	none
CCN(C[C@H]1N[C@@](Cc2ccccc2)(C(=O)OC)[C@H]2C(=O)N(Cc3ccccc3)C(=O)[C@@H]12)C(=O)Nc1ccc(C(F)(F)F)cc1	none
COC(=O)C(Cc1ccc(O)cc1)NC(=O)C(C)NC(=O)c1ccc(C(C)(C)C)cc1 (centres undefined)	none
O=C(O)CCCCCCCCCCCc1ccccc1	SENP8 block-1 55.6 | SENP8 inh conf inactive
CC(=O)Nc1ccc(C=NNc2ccc(S(=O)(=O)Nc3ccccc3C(=O)O)cc2[N+](=O)[O-])cc1	none
O=C(O)Cc1cn(Cc2ccc(F)cc2)c2ccccc12	none
CC(C)C1Cc2c(sc3ncnc(NN)c23)CO1 (centres undefined)	SENP8 block-1 41.7 | SENP8 inh conf inactive
CSCC[C@H](NC(=O)[C@@H]1CSC2c3ccccc3C(=O)N21)C(=O)N1CCC[C@H]1CO (some centres undefined)	SENP8 block-1 62 | SENP8 inh conf inactive
CC(C)NC(=O)c1nc2ccccc2s1	none
O=C(CNc1ccc2c(c1)OCO2)N/N=C\c1cn(Cc2ccccc2)c2ccccc12	SENP8 block-1 44 | SENP8 inh conf inactive
Cc1ccc(NC(=O)CNC(=O)C2CCCCC2)nc1	none
Cc1ccc(C(=O)Nc2c(-c3ccc(Cl)cc3)[nH][nH]c2=O)cc1	SENP8 block-1 47 (no result: SENP6 inh, SENP7 inh, SENP8 block-2) | SENP8 inh conf inactive
Cc1cccc(C(C)C)c1NC(=O)CN1C(=O)NC2(CCc3ccccc32)C1=O (centres undefined)	none
O=C(CN(Cc1ccc(Cl)cc1)C(=O)CNS(=O)(=O)c1ccc(F)cc1)NCC1CCCO1 (centres undefined)	none
O/N=C(\c1ccccc1)C(O)c1ccccc1 (centres undefined)	none
COCCNC(=O)c1noc2c1CCc1cc(OC)ccc1-2	none
CCc1nc2c(OCc3ccc(Cl)cc3)cccn2c1N(C)C(=O)c1ccco1	none (no result: SENP6 inh, SENP7 inh, SENP8 block-2)
CC1(C)C[C@H]2C3=CCC4[C@@]5(C)CC[C@H](O)[C@](C)(CO)C5CC[C@@]4(C)[C@]3(C)CC[C@@]2(C)[C@H](O)[C@@H]1O (some centres undefined)	SENP8 block-1 40 | SENP8 inh conf inactive
Cc1cccc(C)c1N1CCN(C(=O)Cn2cncn2)CC1	none
OC[C@H]1O[C@H](OCc2ccccc2)[C@H](O[C@@H]2OC[C@@H](O)[C@H](O)[C@H]2O)[C@@H](O)[C@@H]1O	SENP8 block-1 42 | SENP8 inh conf inactive
CN(C(=O)c1cncc(Br)c1)C1C2CC3CC(C2)CC1C3 (centres undefined)	none
CC(C)(C)NS(=O)(=O)c1ccc(Oc2ncc(C(F)(F)F)cc2Cl)cc1	SENP8 block-1 40 | SENP8 inh conf inactive
NC(=O)CC(NC(=O)c1ccccc1)c1ccc(NC2CCCCC2)c([N+](=O)[O-])c1 (centres undefined)	SENP8 block-1 43 | SENP8 inh conf inactive
Cc1ccc(C)c(NC(=S)/C(=C(\[O-])c2ccc(Cl)s2)[n+]2ccccc2)c1	SENP8 block-1 69.2 | SENP8 inh conf inactive
CCC(C)[C@H](NC(=O)Nc1cccc(Cl)c1)C(=O)O (some centres undefined)	SENP8 block-1 47.5 | SENP8 inh conf inactive
O=C(O)c1cccc(C(=O)O)c1	SENP8 block-1 45 | SENP8 inh conf inactive
CC(C)(C)n1nc2c(c1NC(=O)C1CC(=O)N(c3ccc(Cl)cc3)C1)CS(=O)(=O)C2 (centres undefined)	none
CN(C)c1ccc(NC(=O)C2C3C=CC(C3)C2C(=O)O)cc1 (centres undefined)	SENP8 block-1 51 | SENP8 inh conf inactive
COc1ccc(C(=O)N2C=Cc3ccccc3C2C#N)cc1 (centres undefined)	SENP8 block-1 50 (no result: SENP6 inh, SENP7 inh, SENP8 block-2) | SENP8 inh conf 74
Nc1c(C(=O)c2ccccc2)sc2nsc(SCCN3CCCC3)c12	SENP8 block-1 43.8 | SENP8 inh conf inactive
O=C1CC2c3ccccc3C1C1C(=O)N(Cc3ccccc3)C(=O)C21 (centres undefined)	none
CCC(=O)NC(Nc1sc2c(c1C(=O)OC)CCCC2)(C(F)(F)F)C(F)(F)F	SENP8 block-1 43 | SENP8 inh conf inactive
NC(=O)CC(NC(=O)c1ccccc1)c1ccc(NCCc2ccc(Cl)cc2)c([N+](=O)[O-])c1 (centres undefined)	SENP8 block-1 44 | SENP8 inh conf inactive
N/C(=N\OC(=O)COc1ccc(Br)cc1Cl)c1ccncc1	none (no result: SENP6 inh, SENP7 inh, SENP8 block-2)
CCOC(=O)C1=C(C)NC(=O)NC1c1ccc(OCCO)c(OC)c1 (centres undefined)	SENP8 block-1 40 | SENP8 inh conf inactive
C1=CCN(Cc2ccccc2)C1	none
O=C(Nc1nccs1)c1sc2cc(Cl)ccc2c1Cl	none

Assay outcomes from PubChem BioAssay.
